Measured values: ChEMBL document CHEMBL3217512, “Indole/triazole conjugates are selective inhibitors and inducers of bacterial biofilms” (Medchemcomm, 2013)

Assays:
Escherichia coli [1] = test: Antimicrobial activity against Escherichia coli K-12 ER2718 assessed as effect on planktonic growth at IC50 after 2 to 24 hrs by colony count method; type: organism-based
Escherichia coli [2] = test: Antimicrobial activity against Escherichia coli K-12 ER2718 assessed as effect on planktonic growth at PC75 after 2 to 24 hrs; type: organism-based; settings: in vivo
Escherichia coli [3] = test: Antimicrobial activity against Escherichia coli K-12 ER2718 assessed as effect on planktonic growth at PC25 after 2 to 24 hrs; type: organism-based
Escherichia coli [4] = test: Antimicrobial activity against Escherichia coli K-12 ER2718 assessed as effect on planktonic growth at PC75 after 2 to 24 hrs by colony count method; type: organism-based; settings: in vivo
Escherichia coli [5] = test: Antimicrobial activity against Escherichia coli K-12 ER2718 assessed as effect on planktonic growth at PC50 after 2 to 24 hrs; type: organism-based
Escherichia coli [6] = test: Antimicrobial activity against Escherichia coli K-12 ER2718 assessed as effect on planktonic growth at PC25 after 2 to 24 hrs by colony count method; type: organism-based
Staphylococcus aureus [7] = test: Antimicrobial activity against methicillin-resistant Staphylococcus aureus BAA 44 assessed as effect on planktonic growth at IC50 after 2 to 24 hrs; type: organism-based; settings: in vivo
Staphylococcus aureus [8] = test: Inhibition of biofilm formation in methicillin-resistant Staphylococcus aureus BAA 44 at 150 uM after 24 hrs by crystal violet staining-based assay relative to control; type: functional; settings: BAA 44, 24 h
Outline: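 Static biofilm development in MRSA, read out by crystal violet staining against an untreated control. Initial screen at 150 μM. Inhibitors then went to dose-response, with IC50 taken as the concentration giving 50% inhibition of biofilm growth. Induction was judged at 50 μM: under 50% induction counted as "inducer", over 50% as "strong inducer".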

Staphylococcus aureus [9] = test: Antimicrobial activity against Staphylococcus aureus 29213 assessed as effect on planktonic growth at IC50 after 2 to 24 hrs by colony count method; type: organism-based; settings: in vivo
Acinetobacter baumannii [10] = test: Antimicrobial activity against Acinetobacter baumannii 19606 assessed as effect on planktonic growth at IC50 after 2 to 24 hrs; set-up: species or system ATCC 19606
Staphylococcus aureus [11] = test: Antimicrobial activity against Staphylococcus aureus 29213 assessed as effect on planktonic growth at IC50 after 2 to 24 hrs; type: organism-based; settings: in vivo
Staphylococcus aureus [12] = test: Inhibition of biofilm formation in Staphylococcus aureus 29213 at 150 uM after 24 hrs by crystal violet staining-based assay relative to control; type: functional; settings: Staphylococcus aureus, 29213, 24 h
Escherichia coli [13] = test: Antimicrobial activity against Escherichia coli K-12 ER2718 assessed as effect on planktonic growth at 50 uM after 2 to 24 hrs; type: organism-based
Outline: (§1)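 Growth curve analysis of planktonic bacteria with each biofilm inducer at 50 μM, used to assess toxicity.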

Escherichia coli [14] = test: Antimicrobial activity against Escherichia coli K-12 ER2718 assessed as effect on planktonic growth at IC50 after 2 to 24 hrs; type: organism-based
Staphylococcus aureus [15] = test: Antimicrobial activity against methicillin-resistant Staphylococcus aureus BAA 44 assessed as effect on planktonic growth at IC50 after 2 to 24 hrs by colony count method; type: organism-based; settings: in vivo
Acinetobacter baumannii [16] = test: Antimicrobial activity against Acinetobacter baumannii 19606 assessed as effect on planktonic growth at IC50 after 2 to 24 hrs by colony count method; set-up: species or system ATCC 19606
Escherichia coli [17] = test: Antimicrobial activity against Escherichia coli K-12 ER2718 assessed as effect on planktonic growth at PC50 after 2 to 24 hrs by colony count method; type: organism-based; settings: in vivo
Escherichia coli [18] = test: Induction of biofilm formation in Escherichia coli K-12 ER2718 at 50 uM after 24 hrs by crystal violet staining-based assay relative to control; type: functional
Outline: (§2)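 Static biofilm assay with compounds at 50 μM and crystal violet read-out, relative to an untreated control. Compounds increasing biofilm by less than 50% were called inducers, and by more than 50% strong inducers.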

Acinetobacter baumannii [19] = test: Inhibition of biofilm formation in Acinetobacter baumannii 19606 at 150 uM after 24 hrs by crystal violet staining-based assay relative to control; type: functional; settings: ATCC 19606 = CIP 70.34 = JCM 6841, 24 h
Escherichia coli [20] = test: Inhibition of biofilm formation in Escherichia coli K-12 ER2718 at 150 uM after 24 hrs by crystal violet staining-based assay relative to control; type: functional; settings: K-12 ER2718, 24 h
Staphylococcus aureus [21] = test: Antimicrobial activity against Staphylococcus aureus 29213 assessed as effect on planktonic growth at PC50 after 2 to 24 hrs by colony count method; type: organism-based; settings: in vivo
Staphylococcus aureus [22] = test: Induction of biofilm formation in Staphylococcus aureus 29213 at 50 uM after 24 hrs by crystal violet staining-based assay relative to control; type: functional; outline: as §2
Staphylococcus aureus [23] = test: Antimicrobial activity against Staphylococcus aureus 29213 assessed as effect on planktonic growth at PC25 after 2 to 24 hrs; type: organism-based; settings: in vivo
Staphylococcus aureus [24] = test: Antimicrobial activity against Staphylococcus aureus 29213 assessed as effect on planktonic growth at PC75 after 2 to 24 hrs by colony count method; type: organism-based; settings: in vivo
Staphylococcus aureus [25] = test: Antimicrobial activity against Staphylococcus aureus 29213 assessed as effect on planktonic growth at 50 uM after 2 to 24 hrs; type: organism-based; outline: as §1
Staphylococcus aureus [26] = test: Antimicrobial activity against Staphylococcus aureus 29213 assessed as effect on planktonic growth at PC25 after 2 to 24 hrs by colony count method; type: organism-based; settings: in vivo
Staphylococcus aureus [27] = test: Antimicrobial activity against Staphylococcus aureus 29213 assessed as effect on planktonic growth at PC75 after 2 to 24 hrs; type: organism-based; settings: in vivo
Staphylococcus aureus [28] = test: Antimicrobial activity against Staphylococcus aureus 29213 assessed as effect on planktonic growth at PC50 after 2 to 24 hrs; type: organism-based; settings: in vivo

Row | Compound | Activity (Escherichia coli [1]) | Activity (Staphylococcus aureus [7]) | inhibition at 150 µM (Staphylococcus aureus [8]) [%] | Activity (Staphylococcus aureus [9]) | Activity (Acinetobacter baumannii [10]) | Activity (Staphylococcus aureus [11]) | inhibition at 150 µM (Staphylococcus aureus [12]) [%] | Activity (Escherichia coli [14]) | Activity (Staphylococcus aureus [15]) | Activity (Acinetobacter baumannii [16]) | inhibition at 150 µM (Acinetobacter baumannii [19]) [%] | inhibition at 150 µM (Escherichia coli [20]) [%] | other results
1 | CCCCCCNC(=O)Cn1cc(Cc2c[nH]c3ccccc23)nn1 | Non-toxic | Non-toxic | < 5 | Non-toxic | Non-toxic | Non-toxic | < 5 | Non-toxic | Non-toxic | Non-toxic | 25 |  | Activity (Escherichia coli [2]): Non-toxic; Activity (Escherichia coli [3]): Non-toxic; Activity (Escherichia coli [4]): Non-toxic; Activity (Escherichia coli [5]): Non-toxic; Activity (Escherichia coli [6]): Non-toxic; Activity (Escherichia coli [13]): Non-toxic; Activity (Escherichia coli [17]): Non-toxic; Activity (Escherichia coli [18]): <50%
2 | CCCCCCc1ccc(C(=O)NCCn2cc(Cc3c(Br)[nH]c4ccccc34)nn2)cc1 | Non-toxic | Non-toxic | 25 | Non-toxic | Non-toxic | Non-toxic | 40 | Non-toxic | Non-toxic | Non-toxic | 22 |  | Activity (Escherichia coli [2]): Non-toxic; Activity (Escherichia coli [3]): Non-toxic; Activity (Escherichia coli [4]): Non-toxic; Activity (Escherichia coli [5]): Non-toxic; Activity (Escherichia coli [6]): Non-toxic; Activity (Escherichia coli [13]): Non-toxic; Activity (Escherichia coli [17]): Non-toxic; Activity (Escherichia coli [18]): <50%
3 | O=C(NCCn1cc(Cc2csc3ccccc23)nn1)c1ccccc1 | Non-toxic | Non-toxic | < 5 | Non-toxic | Non-toxic | Non-toxic | < 5 | Non-toxic | Non-toxic | Non-toxic | < 5 | 14 | 
4 | O=C(NCCn1cc(Cc2csc3ccccc23)nn1)c1ccccc1F | Non-toxic | Non-toxic | < 5 | Non-toxic | Non-toxic | Non-toxic |  | Non-toxic | Non-toxic | Non-toxic | < 5 | < 5 | Activity (Staphylococcus aureus [21]): Non-toxic; Activity (Staphylococcus aureus [22]): >50%; Activity (Staphylococcus aureus [23]): Non-toxic; Activity (Staphylococcus aureus [24]): Non-toxic; Activity (Staphylococcus aureus [25]): Non-toxic; Activity (Staphylococcus aureus [26]): Non-toxic; Activity (Staphylococcus aureus [27]): Non-toxic; Activity (Staphylococcus aureus [28]): Non-toxic
5 | COc1ccc(CNC(=O)Cn2cc(Cc3csc4ccccc34)nn2)cc1 | Non-toxic | Non-toxic | < 5 | Non-toxic | Non-toxic | Non-toxic | < 5 | Non-toxic | Non-toxic | Non-toxic | 20 | < 5 | 
6 | COc1ccc(CNC(=O)Cn2cc(Cc3c[nH]c4ccccc34)nn2)cc1 | Non-toxic | Non-toxic | < 5 | Non-toxic | Non-toxic | Non-toxic | < 5 | Non-toxic | Non-toxic | Non-toxic | 20 | < 5 | 
7 | CCCCCCNC(=O)Cn1cc(Cc2csc3ccccc23)nn1 | Non-toxic | Non-toxic | < 5 | Non-toxic | Non-toxic | Non-toxic | < 5 | Non-toxic | Non-toxic | Non-toxic | 20 | < 5 | 
8 | CCCCCCc1ccc(C(=O)NCCn2cc(Cc3csc4ccccc34)nn2)cc1 | Non-toxic | Non-toxic | < 5 | Non-toxic | Non-toxic | Non-toxic | < 5 | Non-toxic | Non-toxic | Non-toxic | < 5 | < 5 | 
9 | O=C(NCCn1cc(Cc2c[nH]c3ccccc23)nn1)c1ccccc1F | Non-toxic | Non-toxic | 35 | Non-toxic | Non-toxic | Non-toxic |  | Non-toxic | Non-toxic | Non-toxic | 15 | < 5 | Activity (Staphylococcus aureus [21]): Non-toxic; Activity (Staphylococcus aureus [22]): <50%; Activity (Staphylococcus aureus [23]): Non-toxic; Activity (Staphylococcus aureus [24]): Non-toxic; Activity (Staphylococcus aureus [25]): Non-toxic; Activity (Staphylococcus aureus [26]): Non-toxic; Activity (Staphylococcus aureus [27]): Non-toxic; Activity (Staphylococcus aureus [28]): Non-toxic
10 | O=C(NCCn1cc(Cc2c[nH]c3ccccc23)nn1)c1ccccc1 | Non-toxic | Non-toxic | < 5 | Non-toxic | Non-toxic | Non-toxic | 23 | Non-toxic | Non-toxic | Non-toxic | < 5 | < 5 | 
11 | O=C(Cn1cc(Cc2c[nH]c3ccccc23)nn1)Nc1ccccc1 | Non-toxic | Non-toxic | < 5 | Non-toxic | Non-toxic | Non-toxic | < 5 | Non-toxic | Non-toxic | Non-toxic | < 5 |  | Activity (Escherichia coli [2]): Non-toxic; Activity (Escherichia coli [3]): Non-toxic; Activity (Escherichia coli [4]): Non-toxic; Activity (Escherichia coli [5]): Non-toxic; Activity (Escherichia coli [6]): Non-toxic; Activity (Escherichia coli [13]): Non-toxic; Activity (Escherichia coli [17]): Non-toxic; Activity (Escherichia coli [18]): <50%
